From PubChem BioAssay
This is a sample that favours compounds with a hit; in the whole collection about 3% have one here.
proKLK7 act: activates the human kallikrein-7 zymogen; P49862; purified proKLK7, EDANS-DABCYL substrate fluorescence; 100% is mature enzyme control, 0% vehicle; activation, % at 7 µM; actives 0.9% (n = 370,000);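 active means activation above the mean of all tested compounds plus 3 SD, computed per campaign excluding outliers beyond control limits, cut at about 13% in these data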
Target sequence (P49862 whole entry, looked up): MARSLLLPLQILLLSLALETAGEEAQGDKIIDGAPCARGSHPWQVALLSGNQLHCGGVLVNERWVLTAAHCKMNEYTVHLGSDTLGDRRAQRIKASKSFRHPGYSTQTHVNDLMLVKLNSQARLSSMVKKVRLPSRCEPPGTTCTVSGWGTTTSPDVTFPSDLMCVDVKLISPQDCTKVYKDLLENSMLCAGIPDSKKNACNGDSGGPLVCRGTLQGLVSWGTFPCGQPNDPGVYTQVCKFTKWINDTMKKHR
DDE Tn6 FP inh: inhibitors of Tn6 peptide binding to human fibrin DD(E); actives 0.21% (n = 370,000); inhibition, % at 8.3 µM; AID 720509; Fibrin DD(E) TRITC-Tn6 fluorescence polarization displacement; P02675;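 active means inhibition above a per-campaign cutoff: mean of compounds within control limits plus 3 SD, cut at about 15% in these data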;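 further: 0% = median of all compound wells on the plate and 100% = blocking peptide control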
Target sequence (P02675 whole entry, looked up): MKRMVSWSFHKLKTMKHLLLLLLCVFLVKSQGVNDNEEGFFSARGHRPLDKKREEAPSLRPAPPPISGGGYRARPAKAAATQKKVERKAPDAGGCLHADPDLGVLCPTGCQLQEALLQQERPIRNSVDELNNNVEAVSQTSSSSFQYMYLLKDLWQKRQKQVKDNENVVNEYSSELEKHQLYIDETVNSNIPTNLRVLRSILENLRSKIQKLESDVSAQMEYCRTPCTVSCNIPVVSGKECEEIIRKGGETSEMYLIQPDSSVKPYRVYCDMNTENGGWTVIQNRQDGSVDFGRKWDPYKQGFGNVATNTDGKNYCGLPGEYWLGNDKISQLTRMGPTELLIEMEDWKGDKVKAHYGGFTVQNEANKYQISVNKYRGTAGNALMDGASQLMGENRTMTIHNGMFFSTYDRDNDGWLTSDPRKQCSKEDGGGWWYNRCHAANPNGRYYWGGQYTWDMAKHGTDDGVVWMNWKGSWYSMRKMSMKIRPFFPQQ
PLCb3 inh: PLC-beta3 (human) inhibition, primary screen; inhibition, % at 12.2 µM; actives 0.18% (n = 370,000); Purified PLC-beta3, fluorogenic substrate, fluorescence;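 further: 0% = median of compound wells on plate and 100% = full blocker control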
Tn7 DDE FP: disrupts Tn7 cyclic peptide binding to fibrin D-Dimer-E complex; P02675; FP displacement of FITC-Tn7 peptide from fibrin DD(E); 0% = median of compound wells per plate; inhibition, % at 8.3 µM; actives 0.13% (n = 370,000);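 active means inhibition above the mean of compounds falling within the control limits plus 3 SD of them, cut at about 14% in these data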;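 further: 0% = plate median of compound wells and 100% = 10 µM Aha-Tn7 peptide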
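Assay system: Fibrin-DD(E) protein isolated from polymerized human fibrin clots; read-out basis: percent inhibition; medium: Tris/NaCl/CaCl2 buffer, pH 7.8; signal: FP measurement; incubation: 10 min plus 3 h, room temperature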
PLCg1 inh: inhibitors of human phospholipase C gamma1; P19174; purified PLC-gamma1, fluorogenic substrate, fluorescence; inhibition, % at 12.2 µM; actives 0.84% (n = 370,000); in the data active means inhibition above about 9.5%
NRP1-CendR mod: modulators of CendR peptide binding to human neuropilin-1; O14786; FAM-RPARPAR peptide binding to NRP-1, fluorescence polarization; inhibition, % at 25 µM; actives 0.85% (n = 360,000);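 active means inhibition or corrected inhibition above about 18%, plus a signal ratio from 0.5 to 1.5, limit read from the data, passing the limit was not always enough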
PLCgamma1 ctr: inhibits human PLC-gamma1 in PLC-beta3 counter-screen | shares compounds with PLCg1 inh | purified PLC-gamma1, fluorogenic substrate, fluorescence | inhibition, % at 12.3 µM | actives 3.1% (n = 3,300) | AID 743258; in the data active means inhibition above about 9.5%
PLCbeta3 conf: confirmation of human PLC-beta3 inhibitors; AID 743261; inhibition, % at 12.3 µM; actives 1% (n = 3,300); shares compounds with PLCg1 inh; purified PLC-beta3, fluorogenic substrate fluorescence
Active calls of the source: *; i = inactive; . = no result given. Unless noted, no stated cut-off is given here; in the data, active means inhibition above about 11%; inactive means the rest.

SMILES | proKLK7 act | DDE Tn6 FP inh | PLCb3 inh | Tn7 DDE FP | PLCg1 inh | NRP1-CendR mod | PLCgamma1 ctr | PLCbeta3 conf
O=C(O)c1[nH]c2ccccc2c1C(c1cc(Cl)cc([N+](=O)[O-])c1O)c1c(C(=O)O)[nH]c2ccccc12 | 0.2 | -8.6 | -6.5 | 2.2 | 16.1* | -50.8 | 31.3* | -0.9
COc1ccc(C(=O)n2nc(C)cc2C)cc1Br | 0.7 | 6.3 | -3.2 | 5.5 | -0.6 | 4.7 | . | .
S=c1nc(C23CC4CC(CC(C4)C2)C3)[nH][nH]1 | -0.1 | 0.8 | 7.3 | -1.8 | 12.2* | 6.7 | -2.5 | 1.2
COC(=O)[C@]12C[C@H](CC(=O)NCc3cccc(C(F)(F)F)c3)C(=O)N(Cc3ccc(Cl)cc3Cl)C1=C[C@H](C1CCCC1)O[C@@H]2C | 0.0 | -5.6 | 3.1 | -0.5 | 0.5 | . | . | .
COc1ccc(C)cc1S(=O)(=O)Nc1ccccc1C | -0.3 | -4.6 | 10.0 | -3.9 | 11.4* | -3.9 | -5.8 | -4.2
Cc1ccc(S(=O)(=O)/N=C2\C=C(NS(=O)(=O)c3ccccc3)C(=O)c3ccccc32)c(C)c1 | 0.0 | 3.8 | -3.7 | 8.3 | -0.1 | 19.6 | . | .
Clc1ccc(Cn2ccc(-c3ccc4c(c3)OCO4)n2)cc1Cl | -0.2 | -10.5 | 12.4* | -3.2 | 18.7* | 6.1 | 7.3 | 8.7
CCn1nc(C(=O)O)c(=O)c2cc3c(cc21)OCO3 | 0.8 | -5.2 | 0.5 | -1.4 | 10.3* | -6.1 | -8.2 | -4.3
COc1ccc(C(CC(=O)N2CCCC2)C(C)C)cc1 (configuration not stated) | -0.3 | -1.2 | 4.1 | 2.0 | 2.1 | 5.1 | . | .
Cc1cc(=O)oc2c3c(cc(OCC(=O)NCc4ccco4)c12)OC(C)(C)CC3 | 11.9 | -3.8 | i | -12.7 | i | 1.2 | . | .
Cc1ccc(NS(=O)(=O)N2CCOCC2)cc1 | -0.8 | -0.4 | -2.3 | -2.6 | 12.0* | 4.4 | -4.3 | -1.4
COC(=O)C1=C(C)N(Cc2ccccc2)C(=S)NC1c1ccc(Br)cc1 (configuration not stated) | -0.6 | -7.0 | 3.7 | -4.6 | 9.7* | . | -1.1 | -0.1
C[C@@H]1CCC(=O)N(CC[C@H](Oc2ccccc2)c2ccccc2)CC1 | -0.2 | 2.9 | 4.2 | -6.0 | 12.9* | 9.9 | 1.6 | 2.1
COc1ccc(-n2c(COc3ccc(C)cc3)nnc2SCC(=O)Nc2ccc(S(=O)(=O)Nc3cc(C)nc(C)n3)cc2)cc1 | 0.1 | 5.3 | 0.3 | 2.9 | -0.1 | . | . | .
Fc1ccccc1N1CCN(CC2CC3C=CC2C3)CC1 (configuration not stated) | -0.3 | -2.5 | 10.8* | 0.9 | 12.4* | -5.4 | -2.6 | -0.5
CC(C)(C)OC(=O)C[C@H]1C/C=C\C[C@@H](CC(=O)N[C@H](CO)Cc2ccccc2)C(=O)NCCOC1=O | 0.4 | 7.6 | 4.1 | 9.2 | -3.0 | 9.9 | . | .
O=S1(=O)c2c(cccc2N2CCC[C@@H]2CO)O[C@@H]2CCN1C2 | 0.3 | 5.1 | -5.3 | -3.8 | -4.4 | . | . | .
CC(=O)NC1c2ccccc2C(=O)N1Cc1ccccc1 (configuration not stated) | -0.3 | -8.6 | 3.7 | -6.5 | 10.5* | 10.3 | -4.0 | -1.6
O=C1CCC[C@H]2C[C@H](NCc3ccccc3F)CC[C@]23CCCN13 | . | -2.9 | 1.3 | 0.4 | 0.1 | . | . | .
O=S(=O)(/N=C(/Nc1ccccc1)C(F)(F)F)c1ccccc1 | 0.2 | 8.1 | 5.0 | 2.7 | 9.6* | 10.3 | -4.9 | 0.2
Cc1ccc(NC(=O)Cn2sc3nc(C)cc(C)c3c2=O)c(Cl)c1 | -0.4 | 0.8 | -0.9 | 0.8 | 13.2* | -21.0 | -5.8 | -2.3
O=C(NCc1cccc(C(F)(F)F)c1)C1CC2Cn3c(nc4ccccc43)C2N1Cc1ccccc1 (configuration not stated) | 0.3 | 1.6 | 11.9* | -6.1 | 6.0 | 8.1 | -5.0 | -0.8
CC(C)CC(NC(=O)C1CCCN1C(=O)OC(C)(C)C)C(=O)NCC(N)=O (configuration not stated) | 0.3 | 0.2 | 13.8* | -1.7 | 7.1 | 6.6 | -1.6 | 2.3
O=C(Nc1ccccc1)Nc1nc2ncccn2c1-c1ccc(F)cc1 | 5.6 | 4.0 | -135.9 | -4.4 | -117.7 | . | . | .
CC(=O)Nc1cc(S(=O)(=O)Nc2ccccc2C)c(C)cc1C | 0.4 | -1.0 | 6.0 | -8.6 | 9.8* | 3.8 | -1.6 | 2.6
SMILES | proKLK7 act | DDE Tn6 FP inh | PLCb3 inh | Tn7 DDE FP | PLCg1 inh | NRP1-CendR mod | PLCgamma1 ctr | PLCbeta3 conf
Cc1ccccc1C(=O)N1CCC(C(=O)NC2CCCCCC2)CC1 | -0.9 | -0.7 | -9.0 | -5.0 | -2.4 | 8.8 | . | .
COc1ccc(C2C(C(=O)Nc3ccc(C)c(C)c3)CCC(=O)N2c2ccc(OC)cc2)cc1 (configuration not stated) | 0.1 | -7.2 | -3.7 | 8.4 | 2.6 | . | . | .
CC(=O)Nc1ccc(S(=O)(=O)NCc2cn3ccsc3n2)cc1 | -0.2 | 2.6 | 11.2* | -0.6 | 10.9* | 10.0 | -9.7 | -1.5
CC1(C(=O)NS(=O)(=O)c2cccc(Cl)c2)CCN1C(=O)Cc1ccsc1 (configuration not stated) | 0.5 | -6.5 | 2.1 | -7.2 | 10.2* | 5.8 | -8.9 | -4.8
Clc1ccccc1OCCN1CCC(Cc2ccccc2)CC1 | -0.3 | 3.0 | 18.3* | 3.0 | 20.3* | 3.9 | -0.3 | -5.0
O=C1c2ccccc2C(Nc2ccc(Cl)cn2)N1Cc1ccccc1 (configuration not stated) | 0.0 | -9.4 | -4.6 | -1.1 | 1.9 | 1.1 | . | .
CCCCNC(=S)N1CCN(c2ccc(C(C)=O)cc2)CC1 | 0.5 | -6.1 | -15.9 | 9.7 | -3.9 | -6.8 | . | .
CC(=O)Nc1ccc(C2Nc3cc(C)c(C)cc3NC3=C2C(=O)CC(C)(C)C3)cc1 (configuration not stated) | -1.5 | 3.5 | -17.9 | -6.3 | -12.6 | 5.9 | . | .
C=C(C)CSc1cc(C)c(C#N)c2nc3ccccc3n12 | -5.2 | -2.2 | i | -2.0 | i | -16.4 | . | .
COc1cc(C=Nn2c(-c3n[nH]c4c3CCC4)n[nH]c2=S)ccc1OCc1ccccc1 | 0.2 | 10.2 | 0.6 | 6.8 | -2.1 | . | . | .
O=C(O)CS(=O)CC(=O)Nc1cccc(C(F)(F)F)c1 (configuration not stated) | 0.7 | -1.1 | 2.5 | -4.4 | 19.6* | -10.4 | 25.4* | -1.5
Cc1ccc(CN2CCCCC(NC(=O)Nc3cccc(F)c3)C2=O)cc1 (configuration not stated) | -0.5 | 10.5 | -2.0 | 3.0 | 3.2 | . | . | .
Cn1c(N=Nc2ccccc2)nc2ccccc21 | -0.1 | -7.9 | 12.3* | -6.1 | 7.5 | 9.6 | -2.2 | -1.5
CCOC(=O)[C@@]12CCC3=C1N(CCC3)C(=O)[C@H](CC(=O)N1CCN(C(=O)C3CC3)CC1)C2 | 0.7 | -0.6 | -2.1 | 6.4 | -0.3 | . | . | .
Cc1nc2ccc(NC(=O)c3ccc(F)cc3Cl)cc2c(=O)[nH]1 | 0.2 | -2.9 | -13.9 | -0.7 | -7.7 | . | . | .
Cc1cc(Nc2cccc(Cl)c2Cl)n2ncnc2n1 | -0.5 | 0.8 | -1.4 | -4.1 | 13.2* | -1.1 | -7.3 | -2.9
CCCNC(=O)C[C@H]1CC[C@H]2[C@@H](COc3ccc(NC(=O)c4cncs4)cc3C(=O)N2C)O1 | -0.1 | -7.5 | 11.1* | 4.8 | 12.4* | . | 16.0* | 17.9*
